Assay results from different studies.
Target: Platelet-derived growth factor receptor beta (PDGFRB, Homo sapiens, UniProt P09619)

Compound | test | setting | endpoint | result
COCc1c(-c2cc3cc(C)cc(OC)c3s2)c2c(N)ncnn2c1CN1CCNC(=O)C1 | cell-free assay, competition with immobilised ligand | 1 µM | inhibition | 86%
C#Cc1n[nH]c2c(-c3cn([C@@H](C)c4ccccc4)c(=O)[nH]c3=O)cc(F)cc12 | enzyme activity, inhibitor | 0.1 µM | inhibition | 3.1%
Cn1cncc1[C@](O)(COc1ccc(C#N)cc1-c1ccc(OC(F)(F)F)cc1)c1ccc(C#N)cc1 | cell-free assay, competition with immobilised ligand | 1 µM | remaining binding | 100%
Cn1cc(-c2cc(F)cc(N3CCn4c(cc5c4CCCC5)C3=O)c2CO)cc(Nc2ccc(N3CCN(C4COC4)CC3)cn2)c1=O | enzyme activity, inhibitor | 0.1 µM | inhibition | 2%
N#CC1(c2ccccn2)CCN(Cc2cc(C(=O)O)c(=O)n3ccccc23)CC1 | cell-free assay, competition with immobilised ligand | 1 µM | remaining binding | 100%
Nc1ncc(-c2nc(N3CCOCC3)nc(N3CCOCC3)n2)c(C(F)F)n1 | binding, competition with immobilised ligand | 10 µM | remaining binding | 69%
COc1ncccc1-c1cnn2ccc(N3CCN(C(=O)OC(C)C)CC3)nc12 | binding, competition with immobilised ligand | 1 µM | remaining binding | 83%
CC(C)(C)c1cc(C=C(C#N)C#N)cc(Br)c1O | enzyme activity, inhibitor | 0.5 µM | remaining activity | 104%
Cn1cc(-c2cccc(N3CCc4c(sc5c4CC(C)(C)C5)C3=O)c2CO)cc(Nc2ccncn2)c1=O | enzyme activity, inhibitor | 1 µM | inhibition | 3%
C#Cc1n[nH]c2c(-c3cn([C@@H](C)c4ccccn4)c(=O)[nH]c3=O)cc(F)cc12 | enzyme activity, inhibitor | 0.1 µM | inhibition | 4%
O=c1[nH]c2ccccc2n1C1CCN(Cc2ccc(-c3[nH]c4cc5ncnc5cc4nc3-c3ccccc3)cc2)CC1 | enzyme activity | 0.5 µM | remaining activity | 102%
